# Assays:
# Type in all cases: functional
# Mus musculus [1] = assay: In vivo percent increase in life span relative to untreated controls in B6D2F1/J male mice at dose 40 mg/kg
# Mus musculus [2] = assay: In vivo antitumor efficacy expressed as number survivors in 60-days out of 7 male mice at dose 60 mg/kg; Value represented as = 5/7
# Mus musculus [3] = assay: In vivo percent increase in life span relative to untreated controls in B6D2F1/J male mice at dose 50 mg/kg
# Mus musculus [4] = assay: In vivo percent increase in life span relative to untreated controls in B6D2F1/J male mice at dose 60 mg/kg
# Mus musculus [5] = assay: In vivo percent increase in life span relative to untreated controls in B6D2F1/J male mice at dose 30 mg/kg
# Mus musculus [6] = assay: In vivo antitumor efficacy expressed as number survivors in 60-days out of 7 male mice at dose 20 mg/kg; Value represented as = 3/7
# Mus musculus [7] = assay: In vivo percent increase in life span relative to untreated controls in B6D2F1/J male mice at dose 20 mg/kg
# Mus musculus [8] = assay: In vivo antitumor efficacy expressed as number survivors in 60-days out of 7 male mice at dose 40 mg/kg; Value represented as = 6/7
# Mus musculus [9] = assay: In vivo antitumor efficacy expressed as number survivors in 60-days out of 7 male mice at dose 30 mg/kg; Value represented as = 4/7
# CCRF-CEM = assay: In vitro inhibitory activity against CCRF-CEM cell growth in culture, after 48-h incubation.; conditions: Homo sapiens, read-out: ID50 (the source's name)
# How it was run: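 Human lymphoblastic leukemia CCRF-CEM cells grown in culture with drug for 48 h. ID50 is the drug concentration that inhibits culture growth by 50% relative to untreated controls, reported in μM.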
# Mus musculus [10] = assay: In vivo antitumor efficacy expressed as number survivors in 60-days out of 7 male mice at dose 50 mg/kg; Value represented as = 5/7
# Mus musculus [11] = assay: In vivo antitumor efficacy expressed as number survivors in 60-days out of 7 male mice at dose 70 mg/kg; Value represented as = 7/7
# Mus musculus [12] = assay: In vivo antitumor efficacy expressed as number survivors in 60-days out of 7 male mice at dose 60 mg/kg; Value represented as = 6/7
# Mus musculus [13] = assay: In vivo percent increase in life span relative to untreated controls in B6D2F1/J male mice at dose 70 mg/kg
# Mus musculus [14] = assay: In vivo antitumor efficacy expressed as number survivors in 60-days out of 7 male mice at dose 60 mg/kg; Value represented as = 4/7
# Mus musculus [15] = assay: In vivo antitumor efficacy expressed as number survivors in 60-days out of 7 male mice at dose 70 mg/kg; Value represented as = 4/7
# Mus musculus [16] = assay: In vivo antitumor efficacy expressed as number survivors in 60-days out of 7 male mice at dose 30 mg/kg; Value represented as = 0/7
# Mus musculus [17] = assay: In vivo antitumor efficacy expressed as number survivors in 60-days out of 7 male mice at dose 40 mg/kg; Value represented as = 1/7
# Mus musculus [18] = assay: In vivo antitumor efficacy expressed as number survivors in 60-days out of 7 male mice at dose 50 mg/kg; Value represented as = 2/7
# Mus musculus [19] = assay: In vivo antitumor efficacy expressed as number survivors in 60-days out of 7 male mice at dose 70 mg/kg; Value represented as = 6/7
# Mus musculus [20] = assay: In vivo antitumor efficacy expressed as number survivors in 60-days out of 7 male mice at dose 40 mg/kg; Value represented as = 0/7
# Mus musculus [21] = assay: In vivo antitumor efficacy expressed as number survivors in 60-days out of 7 male mice at dose 50 mg/kg; Value represented as = 4/7
# Mus musculus [22] = assay: In vivo antitumor efficacy expressed as number survivors in 60-days out of 7 male mice at dose 60 mg/kg; Value represented as = 7/7
# Mus musculus [23] = assay: In vivo antitumor efficacy expressed as number survivors in 60-days out of 7 male mice at dose 50 mg/kg; Value represented as = 1/7
# Mus musculus [24] = assay: In vivo antitumor efficacy expressed as number survivors in 60-days out of 7 male mice at dose 40 mg/kg; Value represented as = 3/7
# Mus musculus [25] = assay: In vivo antitumor efficacy expressed as number survivors in 60-days out of 7 male mice at dose 70 mg/kg; Value represented as = 1/7
# Mus musculus [26] = assay: In vivo antitumor efficacy expressed as number survivors in 60-days out of 7 male mice at dose 50 mg/kg; Value represented as = 0/7
# Mus musculus [27] = assay: In vivo antitumor efficacy expressed as number survivors in 60-days out of 7 male mice at dose 60 mg/kg; Value represented as = 1/7
# Mus musculus [28] = assay: In vivo antitumor efficacy expressed as number survivors in 60-days out of 7 male mice at dose 60 mg/kg; Value represented as = 0/7
# Mus musculus [29] = assay: In vivo antitumor efficacy expressed as number survivors in 60-days out of 7 male mice at dose 4 mg/kg; Value represented as = 0/7
# Mus musculus [30] = assay: In vivo antitumor efficacy expressed as number survivors in 60-days out of 7 male mice at dose 1 mg/kg; Value represented as = 0/7
# Mus musculus [31] = assay: In vivo antitumor efficacy expressed as number survivors in 60-days out of 7 male mice at dose 3 mg/kg; Value represented as = 0/7
# Mus musculus [32] = assay: In vivo percent increase in life span relative to untreated controls in B6D2F1/J male mice at dose 2 mg/kg
# Mus musculus [33] = assay: In vivo antitumor efficacy expressed as number survivors in 60-days out of 7 male mice at dose 5 mg/kg; Value represented as = 0/7
# Mus musculus [34] = assay: In vivo percent increase in life span relative to untreated controls in B6D2F1/J male mice at dose 1 mg/kg
# Mus musculus [35] = assay: In vivo antitumor efficacy expressed as number survivors in 60-days out of 7 male mice at dose 2 mg/kg; Value represented as = 0/7
# Mus musculus [36] = assay: In vivo percent increase in life span relative to untreated controls in B6D2F1/J male mice at dose 4 mg/kg
# Mus musculus [37] = assay: In vivo percent increase in life span relative to untreated controls in B6D2F1/J male mice at dose 3 mg/kg
SMILES,ILS at 40 mg/kg (Mus musculus [1]) [%],Survivors (Mus musculus [2]),ILS at 50 mg/kg (Mus musculus [3]) [%],ILS at 60 mg/kg (Mus musculus [4]) [%],ILS at 30 mg/kg (Mus musculus [5]) [%],IC50 (CCRF-CEM) [nM],Survivors (Mus musculus [10]),ILS at 70 mg/kg (Mus musculus [13]) [%],Survivors (Mus musculus [20]),further results
CCCCC(=O)OCC(=O)[C@]1(O)Cc2c(O)c3c(c(O)c2[C@@H](OC2CC(NC(=O)C(F)(F)F)C(O)C(C)O2)C1)C(=O)c1c(OC)cccc1C3=O (some centres undefined),> 445,5,> 445,> 445,> 445,240,5,–,–,Survivors (Mus musculus [6]): 3; ILS at 20 mg/kg (Mus musculus [7]): 281%; Survivors (Mus musculus [8]): 6; Survivors (Mus musculus [9]): 4
COc1cccc2c1C(=O)c1c(O)c3c(c(O)c1C2=O)C[C@@](O)(C(=O)COC(=O)CCCCC(=O)O)C[C@@H]3OC1CC(NC(=O)C(F)(F)F)C(O)C(C)O1 (some centres undefined),> 445,–,> 445,> 445,–,310,5,> 445,–,Survivors (Mus musculus [11]): 7; Survivors (Mus musculus [12]): 6; Survivors (Mus musculus [8]): 6
COc1cccc2c1C(=O)c1c(O)c3c(c(O)c1C2=O)C[C@@](O)(C(=O)COC(=O)CCCC(=O)O)C[C@@H]3OC1CC(NC(=O)C(F)(F)F)C(O)C(C)O1 (some centres undefined),109,–,172,> 445,81,280,–,> 445,–,Survivors (Mus musculus [14]): 4; Survivors (Mus musculus [15]): 4; Survivors (Mus musculus [16]): 0; Survivors (Mus musculus [17]): 1; Survivors (Mus musculus [18]): 2
COc1cccc2c1C(=O)c1c(O)c3c(c(O)c1C2=O)C[C@@](O)(C(=O)COC(=O)CCCCCCCCC(=O)O)C[C@@H]3OC1CC(NC(=O)C(F)(F)F)C(O)C(C)O1 (some centres undefined),109,5,> 445,> 445,–,500,–,> 445,0,Survivors (Mus musculus [19]): 6; Survivors (Mus musculus [21]): 4
COc1cccc2c1C(=O)c1c(O)c3c(c(O)c1C2=O)C[C@@](O)(C(=O)COC(=O)CCCCCC(=O)O)C[C@@H]3OC1CC(NC(=O)C(F)(F)F)C(O)C(C)O1 (some centres undefined),181,–,136,> 445,–,360,–,> 445,–,Survivors (Mus musculus [22]): 7; Survivors (Mus musculus [19]): 6; Survivors (Mus musculus [23]): 1; Survivors (Mus musculus [24]): 3
COc1cccc2c1C(=O)c1c(O)c3c(c(O)c1C2=O)C[C@@](O)(C(=O)CO)C[C@@H]3OC1CC(NC(=O)C(F)(F)F)C(O)C(C)O1 (some centres undefined),–,–,–,–,–,230,–,–,–,–
COc1cccc2c1C(=O)c1c(O)c3c(c(O)c1C2=O)C[C@@](O)(C(=O)COC(=O)CC(=O)O)C[C@@H]3OC1CC(NC(=O)C(F)(F)F)C(O)C(C)O1 (some centres undefined),109,–,109,136,–,330,–,154,0,Survivors (Mus musculus [25]): 1; Survivors (Mus musculus [26]): 0; Survivors (Mus musculus [27]): 1
COc1cccc2c1C(=O)c1c(O)c3c(c(O)c1C2=O)C[C@@](O)(C(=O)COC(=O)CCC(=O)O)C[C@@H]3OC1CC(NC(=O)C(F)(F)F)C(O)C(C)O1 (some centres undefined),127,–,118,127,–,300,–,190,0,Survivors (Mus musculus [25]): 1; Survivors (Mus musculus [26]): 0; Survivors (Mus musculus [28]): 0
COc1cccc2c1C(=O)c1c(O)c3c(c(O)c1C2=O)C[C@@](O)(C(=O)COC(=O)CCCCCCCC(=O)O)C[C@@H]3OC1CC(NC(=O)C(F)(F)F)C(O)C(C)O1 (some centres undefined),172,5,> 445,> 445,445,440,5,> 445,–,Survivors (Mus musculus [11]): 7; Survivors (Mus musculus [9]): 4; Survivors (Mus musculus [24]): 3
COc1cccc2c1C(=O)c1c(O)c3c(c(O)c1C2=O)C[C@@](O)(C(=O)CO)C[C@@H]3O[C@H]1C[C@H](N)[C@H](O)[C@H](C)O1 [DOXORUBICIN],–,–,–,–,–,50,–,–,–,Survivors (Mus musculus [29]): 0; Survivors (Mus musculus [30]): 0; Survivors (Mus musculus [31]): 0; ILS at 2 mg/kg (Mus musculus [32]): 90%; Survivors (Mus musculus [33]): 0; ILS at 1 mg/kg (Mus musculus [34]): 81%; Survivors (Mus musculus [35]): 0; ILS at 4 mg/kg (Mus musculus [36]): 63%; ILS at 3 mg/kg (Mus musculus [37]): 181%

# — ChEMBL document CHEMBL1123031, “Adriamycin analogues. rationale, synthesis, and preliminary antitumor evaluation of highly active DNA-nonbinding N-(trifluoroacetyl)adriamycin 14-O-hemiester derivatives” (1985)
